# Screening results: PubChem BioAssay, Johns Hopkins Ion Channel Center
# Rows were chosen to be rich in hits. Some 2.3% of all compounds tested hit in one or more screens of this group.
# TRPC4 PAM – positive allosteric modulators of TRPC4, primary screen, cell-based, mouse TRPC4beta, HEK293 mu-opioid, Fluo-4 calcium | Short transient receptor potential channel 4 (Mus musculus), Q9QUQ5 | DAMGO EC20, Fluo-4 Ca2+ flux; stronger effect = higher value | B-score at 10 µM | 310,000 compounds, 0.42% hits;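 active = B-score of calcium response area above 5 SD of library B-scores, with initial fluorescence ratio within 5 SD of library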;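 also: B-score of integrated fluorescence ratio over time as area under calcium response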
# TRPC6 inh – mouse TRPC6 channel inhibitors, primary screen, cell-based, HEK293, membrane potential dye | Short transient receptor potential channel 6 (Mus musculus), Q61143 | ACh-evoked depolarization; stronger effect = lower value | B-score at 10 µM | 310,000 compounds, 1.1% hits;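 active = B-score under library mean minus 3 SD, initial fluorescence not abnormally high, positive integrated signal ratio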;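 also: B-score derived from integrated fluorescence ratio over the kinetic read; more negative B-score means stronger inhibition of depolarization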
# TRPC6 activator – mouse TRPC6 channel activators, primary screen, cell-based, HEK293, membrane potential dye | 310,000 compounds, 0.13% hits | B-score at 10 µM | AID 2550, 2010 | HEK293-TRPC6 membrane potential dye fluorescence; stronger effect = higher value;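 active = B-score of the integrated fluorescence ratio above library mean plus 3 SD, and starting fluorescence ratio within library mean plus 5 SD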;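 also: higher score means more depolarization so channel activation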
# TRPC4 inh – inhibitors of mouse TRPC4 channel, primary screen, Fluo4 calcium, HEK293 TRPC4beta/mu-opioid cells | DAMGO-evoked Fluo4 calcium flux; stronger effect = lower value | B-score at 10 µM | 300,000 compounds, 0.39% hits | Short transient receptor potential channel 4 (Mus musculus), Q9QUQ5;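 active = B-score over 3 SD under the library average, no early fluorescence shift, positive overall ratio signal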
#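 Signal: kinetic Fluo4 fluorescence imaging of calcium influx. Material: stable TRPC4beta/mu-opioid receptor HEK293 cells. Probe or stimulus: DAMGO in two steps, submaximal then maximal.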
# TRPC4 act – activators of mouse TRPC4 channel, primary screen, Fluo4 calcium, HEK293 TRPC4beta/mu-opioid cells; Short transient receptor potential channel 4 (Mus musculus), Q9QUQ5; Fluo4 calcium fluorescence; stronger effect = higher value; B-score at 10 µM; 310,000 compounds, 0.49% hits; AID 2237, 2010;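 active = B-score above 5 SD of library B-scores, and initial fluorescence ratio not above library mean plus 5 SD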;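 also: positive B-score marks a calcium rise read as TRPC4 activation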
#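 System – HEK293 cells stably co-expressing mouse TRPC4beta and mu-opioid receptor · Signal – Fluo4 calcium-sensitive dye fluorescence, kinetic, 1 Hz baseline · Benchmarks – buffer (low) and maximal DAMGO (high) · Read-out – B score of integrated fluorescence ratio per well · Incubation – dye loading 45 min room temperature, 110 s kinetic read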
# Starred values were filed as active, the others as inactive; i = inactive.
SMILES,TRPC4 PAM,TRPC6 inh,TRPC6 activator,TRPC4 inh,TRPC4 act
O=C(c1ccc(Cl)c(Cl)c1)N1CCN(c2ccccn2)CC1,i,i,i,i,i
CNC(=S)NNC(=O)c1cccn(Cc2cccc(C(F)(F)F)c2)c1=O,25*,i,i,i,i
CCOc1ccc(OCc2ccc(C(=O)NC(C)C)o2)cc1,i,i,i,i,i
O=C1/C(=C/c2ccncc2)SC(=S)N1Cc1ccccc1,12*,i,i,i,i
Cc1sc2ncnc(N(C)CCc3ccccn3)c2c1C,i,i,i,i,80*
O=C(Nc1ccc(C(=O)NCCCN2CCN(c3ccc(F)cc3)CC2)cc1)C1=CSCCO1,i,i,i,i,i
Cc1ccsc1C(=O)NC1CCCN(Cc2ccc(Cl)cc2)C1 (stereo not given),i,i,i,i,75*
CC(C)Sc1nc2sc3c(c2c2nnc(SCC(=O)NCc4ccco4)n12)CCCC3,i,i,i,-7*,i
O=C(Nc1ccc(Cl)cc1)N1CCC(c2nc(-c3cccs3)no2)CC1,i,i,i,i,137*
S=c1[nH]nc(-c2ccncc2)n1/N=C/c1cn(-c2ccccc2)nc1-c1ccccc1,13*,i,i,i,i
N=c1sccn1CC(=O)Nc1ccc(Cl)cc1[N+](=O)[O-],i,i,i,i,i
Cc1onc(-c2ccccc2Cl)c1C(=O)N1CCCCCC1,i,i,i,i,i
COc1ccc(C(CNC(=O)C2CCN(S(=O)(=O)c3ccc(F)cc3)CC2)N(C)C)cc1 (stereo not given),i,i,i,i,137*
CCN(CC)CCOc1cccc(C(C)C)c1,i,i,i,i,i
Cc1cc(Nc2ccccc2)nc2cc(O)ccc12,i,i,i,-7*,i
COc1ccc(N(C)S(=O)(=O)c2cccc(C(=O)N3CCN(S(=O)(=O)c4ccc(C)cc4)CC3)c2)cc1,i,-8.3*,12*,i,i
N=c1c2c(ncn1Cc1ccco1)Oc1cc(O)ccc1C2c1ccccc1 (stereo not given),i,i,i,i,57*
Cc1nc2ccccc2c2oc(C(=O)NCCCN3CC(C)CC(C)C3)cc12 (stereo not given),i,i,i,i,83*
Cc1ccc(/C=C(\C#N)C(=O)NCC2CCCO2)o1 (stereo not given),i,i,i,i,55*
O=C(O)c1cccc(-n2cccc2/C=C/[N+](=O)[O-])c1,i,i,i,i,i
Cc1cccc(/C=N/NC(=O)c2cccc([N+](=O)[O-])c2)n1,i,i,i,i,i
CCOc1ccccc1NC(=O)CSc1nnc(CNC(=O)c2c(F)cccc2Cl)o1,i,i,i,i,i
O=C(c1cc(-c2ccccc2Cl)nc2ccccc12)N1CCC1,i,i,i,i,i
CCOc1ccccc1C(=O)N(CN1CCCC1=O)c1cccc(Cl)c1,i,i,i,i,46*
Cc1cc(C)c(NC2=NCC(=O)N2C2CCCCC2)c(C)c1,i,i,i,i,i
SMILES,TRPC4 PAM,TRPC6 inh,TRPC6 activator,TRPC4 inh,TRPC4 act
NC(=O)CCn1c(C(=O)c2cc(Cl)c(N)c(Cl)c2)c2ccccc2[n+]1[O-],i,i,i,i,i
O=C(/C=C/c1ccc(Cl)cc1)N(Cc1ccccc1)C1CCS(=O)(=O)C1 (stereo not given),20*,i,i,i,i
CC(C)c1nnc(NC(=O)CCC(=O)N2CCN(Cc3ccccc3)CC2)s1,12*,i,i,i,i
COc1ccc(S(=O)(=O)N2CCN(CC(=O)NC3CC3)CC2)cc1,i,i,i,i,i
CCN1C(=O)[C@H]2[C@@H](c3ccc(Cl)cc3)N3C(=O)CN(CCOC)C(=O)[C@@]3(C)[C@H]2C1=O,i,i,i,i,i
COc1ccc(/C=C2\SC(=S)N(C(Cc3ccccc3)C(=O)O)C2=O)cc1 (stereo not given),i,i,i,-8*,i
CC(=O)Nc1ccc(S(=O)(=O)NCc2nc(-c3ccccc3Cl)no2)cc1,i,i,i,i,i
Cc1ccnc(NS(=O)(=O)c2ccc(CC(C)C)cc2)c1,13*,i,i,i,i
COc1c(Cl)cc(C(=O)NCc2ccco2)cc1Cl,i,i,i,i,i
Cc1nn(C)c(C)c1CCC(=O)N1CCCC(N2CCN(c3ccc(F)cc3)CC2)C1 (stereo not given),i,i,i,i,i
CCN1CCN(C(=O)c2cc(-c3ccc(Cl)s3)nc3ccccc23)CC1,18*,i,i,i,i
COc1ccc(C(=O)N2CCCC(Nc3ccc(F)cc3)C2)c(OC)c1 (stereo not given),i,i,i,i,i
CCC(C(=O)NCc1cccs1)n1nc(C)n2c(cc3occc32)c1=O (stereo not given),i,i,i,i,i
COCCn1c(C)cc(/C=C(\C#N)C(=O)OCC(=O)N(C)c2c(N)n(Cc3ccccc3)c(=O)[nH]c2=O)c1C,i,i,i,i,i
Fc1ccc(-[n+]2nc(Nc3ccccc3)sc2-c2c(Cl)cccc2Cl)cc1,i,i,i,i,55*
Cc1ccccc1N(CC(=O)NC1CCCCC1)C(=O)CNC(=O)c1cccs1,i,i,i,i,i
O=c1[nH]c(CN2CCN(c3ccc([N+](=O)[O-])cc3)CC2)nc2ccsc12,i,i,i,i,i
CCOc1ccccc1NC(=O)c1cnc(NS(=O)(=O)c2ccccc2)nc1,i,i,i,i,i
COc1ccccc1-c1ccc(/C=C2/C=C(C)OC2=O)o1,i,i,i,i,i
CC1CN(C)C(C)c2c1oc1ccc([N+](=O)[O-])cc21 (stereo not given),i,i,i,i,115*
N=c1sccn1CC(=O)Nc1ccc([N+](=O)[O-])cc1Cl,i,i,i,i,i
Cc1ccc(C)c(NC(=S)N(C)CCc2ccccn2)c1,i,i,i,i,74*
